# Assay results taken from ChEMBL document CHEMBL1833940, “Discovery of 3-(2,6-dichloro-3,5-dimethoxy-phenyl)-1-{6-[4-(4-ethyl-piperazin-1-yl)-phenylamino]-pyrimidin-4-yl}-1-methyl-urea (NVP-BGJ398), a potent and selective inhibitor of the fibroblast growth factor receptor family of receptor tyrosine kinase” (J Med Chem, 2011).
# Activity calls are given as the source filed them. No cut-off for these calls is given here.
# Columns and labels:
# Cytochrome P450 2D6 = Cytochrome P450 2D6 (Homo sapiens, UniProt P10635); experiment: Inhibition of CYP2D6 using AMMC as substrate; assay type: ADME
# How it was run: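 Human CYP450 inhibition was measured with isoform-specific fluorogenic probe substrates: CEC for 1A2 and 2C19, MFC for 2C9, AMMC for 2D6. Incubation was at 37 °C with an NADPH-regenerating system in 384-well format. Metabolite was quantified by fluorescence, and IC50 was obtained by curve fitting.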
# Tumour = experiment: Cmax in tumor of RT112/luc1 cells implanted athymic nude mouse at 5 mg/kg, iv by LC/MS/MS analysis; assay type: ADME, organism-based, Neoplasm; design: dose 5 mg/kg, route intravenous; settings: in vivo
# How it was run: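 Female athymic nude mice carried subcutaneous RT112/luc1 tumors (5×10^6 cells, 50% Matrigel; about 300–400 mm3). Dosing was either 5 mg/kg iv by tail vein in NMP/PEG200 (1:9) or 20 mg/kg oral suspension in PEG300/D5W (2:1). Groups of mice (n = 4) were sacrificed at 0.083–24 h. Plasma and tumor levels were measured by LC-MS/MS (LOQ 5 ng/mL, 10 ng/g).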
# [1] = Tmax in tumor of RT112/luc1 cells implanted athymic nude mouse at 20 mg/kg, po by LC/MS/MS analysis; assay type: ADME, organism-based, Neoplasm; design: dose 20 mg/kg, route oral
# How it was run: (§1)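 Female athymic nude mice carrying subcutaneous RT112/luc1 tumors (ca. 300–400 mm3). Dosing was 5 mg/kg iv by tail vein in NMP/PEG200 (1:9) or 20 mg/kg by oral gavage as a suspension in PEG300/D5W (2:1). Groups (n = 4) were sacrificed from 0.083 to 24 h. Plasma and tumor were measured by LC-MS/MS (LOQ 5 ng/mL, 10 ng/g). Noncompartmental analysis used the linear trapezoidal AUC; F was calculated from dose-normalized AUC.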
# [2] = Plasma clearance in RT112/luc1 cells implanted athymic nude mouse at 5 mg/kg, iv by LC/MS/MS analysis; assay type: ADME, organism-based; design: dose 5 mg/kg, route intravenous; how it was run: as §1
# Rattus norvegicus [3] = experiment: Dose normalized AUC in Wistar rat at 5 mg/kg, iv by LC-MS/MS analysis; assay type: ADME, organism-based; design: dose 5 mg/kg, route intravenous; settings: in vivo
# How it was run: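 Female Wistar rats received either an iv femoral-vein dose of 5 mg/kg in NMP/PEG200 (1:9) or an oral dose of monophosphate salt at 10 mg/kg (free base) in acetate buffer pH 4.6/PEG300. Plasma was sampled by sublingual bleeding at 0.083–24 h (n = 4 staggered, or n = 3–4 serial). Plasma levels were measured by LC-MS/MS (LOQ 10 ng/mL).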
# RT-4 = experiment: Antiproliferative activity against human RT4 cells overexpressing wild type FGFR3 after 72 hrs; assay type: functional, cell-based; settings: RT-4, 72 h
# How it was run: (§2)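 Bladder cancer lines from ATCC or DSMZ were seeded in 96-well plates (RT4, RT112 at 8500 cells/well; others at 5000 cells/well) in growth medium. Compound dilutions or DMSO were added 24 h later and incubated 72 h. Cells were fixed with glutaraldehyde, stained with 0.05% methylene blue and eluted with 3% HCl, then OD650 nm was read.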
# VM-CUB-1 = experiment: Antiproliferative activity against human VMCUB1 cells after 72 hrs; assay type: functional, cell-based; settings: VM-CUB-1, 72 h; how it was run: as §2
# [4] = target: Hepatocyte growth factor receptor (Homo sapiens, UniProt P08581); experiment: Inhibition of recombinant MET
# How it was run: (§3)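 Purified recombinant kinases were tested under optimized conditions with peptide substrates. ATP was set at each kinase's Km. Phosphorylation was read out by microfluidic mobility shift, and IC50 values were determined.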
# [5] = target: MAP kinase-interacting serine/threonine-protein kinase 2 (Homo sapiens, UniProt Q9HBH9); experiment: Inhibition of recombinant MNK2
# How it was run: (§4)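 Purified recombinant kinases under optimized conditions, with peptide substrates and ATP at each kinase's Km. Phosphorylation was read out by microfluidic mobility shift, and IC50 values were obtained.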
# [6] = target: Tyrosine-protein kinase CSK (Homo sapiens, UniProt P41240); experiment: Inhibition of recombinant CSK; how it was run: as §4
# Ephrin type-A receptor 4 = Ephrin type-A receptor 4 (Homo sapiens, UniProt P54764); experiment: Inhibition of recombinant EPHA4
# How it was run: (§5)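 Purified recombinant kinases under optimized conditions with peptide substrates. ATP was set at each kinase's Km. Phosphorylation was read by microfluidic mobility-shift separation of substrate and product; IC50 determined.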
# Ephrin type-B receptor 4 = Ephrin type-B receptor 4 (Homo sapiens, UniProt P54760); experiment: Inhibition of recombinant EPHB4; how it was run: as §4
# Focal adhesion kinase 1 = Focal adhesion kinase 1 (Homo sapiens, UniProt Q05397); experiment: Inhibition of recombinant FAK; how it was run: as §5
# [7] = target: Tyrosine-protein kinase HCK (Homo sapiens, UniProt P08631); experiment: Inhibition of recombinant HCK; how it was run: as §5
# [8] = target: Interleukin-1 receptor-associated kinase 4 (Homo sapiens, UniProt Q9NWZ3); experiment: Inhibition of recombinant IRAK4; how it was run: as §5
# [9] = target: Serine/threonine-protein kinase pim-2 (Homo sapiens, UniProt Q9P1W9); experiment: Inhibition of recombinant PIM2; how it was run: as §5
# [10] = target: Protein kinase C theta type (Homo sapiens, UniProt Q04759); experiment: Inhibition of recombinant PKCtheta; how it was run: as §5
# [11] = target: Proto-oncogene tyrosine-protein kinase Src (Homo sapiens, UniProt P12931); experiment: Inhibition of recombinant SRC; how it was run: as §3
# RT-112 [12] = experiment: Antitumor activity against human RT112 cells xenografted in athymic nude mouse assessed as tumor stasis at 30 mg/kg, po administered for 12 days; assay type: functional, organism-based; design: dose 30 mg/kg
# How it was run: (§6)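 Female HsdNpa:Athymic Nude-nu mice received RT112/luc1 cells (luciferase retroviral line; about 1–2×10^5 cells) into the bladder lumen. Oral treatment started 14 days after inoculation: suspension in PEG300/D5W (2:1) at 10 or 30 mg/kg/qd for 12 days. Tumor burden was measured by IVIS bioluminescence 10 min after iv D-luciferin. T/C was computed from change in light emission; ANOVA with Dunnett's test.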
# Rattus norvegicus [13] = experiment: Inhibition of FGFR autophosphorylation in RT112 tumour bearing nude Rowett rat assessed as decrease in pMAPK concentration at 4.25 mg/kg, po administered as a single dose by Western blot analysis; assay type: functional, organism-based; design: dose 4.25 mg/kg
# How it was run: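 RT112 subcutaneous xenografts in female nude Rowett rats (n = 4). Single oral gavage of the monophosphate salt at 4.25 or 8.51 mg/kg (free base equivalents) in acetic acid–acetate buffer pH 4.6/PEG300 (1:1). Tumors were collected at time points up to 24 h, frozen, homogenized and lysed. Western blots probed pFRS2(Tyr196) and pMAPK, with total FRS2, total MAPK or β-tubulin as loading controls.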
# RT-112 [14] = experiment: Antitumor activity against human RT112 cells xenografted in athymic nude mouse assessed as tumor growth inhibition at 10 mg/kg, po administered for 12 days; assay type: functional, organism-based; design: dose 10 mg/kg; how it was run: as §6
# Mus musculus [15] = experiment: Antiangiogenic activity in po dosed FVB mouse agar chamber model assessed as inhibition of b-FGF-induced angiogenesis around the capsule; assay type: functional, organism-based
# How it was run: (§7)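 Female FVB mice implanted subcutaneously with perfluoroalkoxy-Teflon chambers holding 0.8% agar with 20 U/mL heparin, with or without dog VEGF 2 μg/mL or bFGF 0.3 μg/mL. Oral dosing at 10, 30, 50 mg/kg/day in 10% NMP/PEG300 (5 mL/kg), started before implantation and continued 3 days. Capsules were removed 24 h after the last dose. Readout was capsule weight and Tie-2 by ELISA, as % inhibition against vehicle and no-growth-factor background.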
# Mus musculus [16] = experiment: Antiangiogenic activity in FVB mouse agar chamber model assessed as inhibition of VEGF-induced angiogenesis at 10 to 50 mg/kg, po administered for 4 days; assay type: functional, organism-based; how it was run: as §7
# Sequence of Hepatocyte growth factor receptor (P08581 whole entry): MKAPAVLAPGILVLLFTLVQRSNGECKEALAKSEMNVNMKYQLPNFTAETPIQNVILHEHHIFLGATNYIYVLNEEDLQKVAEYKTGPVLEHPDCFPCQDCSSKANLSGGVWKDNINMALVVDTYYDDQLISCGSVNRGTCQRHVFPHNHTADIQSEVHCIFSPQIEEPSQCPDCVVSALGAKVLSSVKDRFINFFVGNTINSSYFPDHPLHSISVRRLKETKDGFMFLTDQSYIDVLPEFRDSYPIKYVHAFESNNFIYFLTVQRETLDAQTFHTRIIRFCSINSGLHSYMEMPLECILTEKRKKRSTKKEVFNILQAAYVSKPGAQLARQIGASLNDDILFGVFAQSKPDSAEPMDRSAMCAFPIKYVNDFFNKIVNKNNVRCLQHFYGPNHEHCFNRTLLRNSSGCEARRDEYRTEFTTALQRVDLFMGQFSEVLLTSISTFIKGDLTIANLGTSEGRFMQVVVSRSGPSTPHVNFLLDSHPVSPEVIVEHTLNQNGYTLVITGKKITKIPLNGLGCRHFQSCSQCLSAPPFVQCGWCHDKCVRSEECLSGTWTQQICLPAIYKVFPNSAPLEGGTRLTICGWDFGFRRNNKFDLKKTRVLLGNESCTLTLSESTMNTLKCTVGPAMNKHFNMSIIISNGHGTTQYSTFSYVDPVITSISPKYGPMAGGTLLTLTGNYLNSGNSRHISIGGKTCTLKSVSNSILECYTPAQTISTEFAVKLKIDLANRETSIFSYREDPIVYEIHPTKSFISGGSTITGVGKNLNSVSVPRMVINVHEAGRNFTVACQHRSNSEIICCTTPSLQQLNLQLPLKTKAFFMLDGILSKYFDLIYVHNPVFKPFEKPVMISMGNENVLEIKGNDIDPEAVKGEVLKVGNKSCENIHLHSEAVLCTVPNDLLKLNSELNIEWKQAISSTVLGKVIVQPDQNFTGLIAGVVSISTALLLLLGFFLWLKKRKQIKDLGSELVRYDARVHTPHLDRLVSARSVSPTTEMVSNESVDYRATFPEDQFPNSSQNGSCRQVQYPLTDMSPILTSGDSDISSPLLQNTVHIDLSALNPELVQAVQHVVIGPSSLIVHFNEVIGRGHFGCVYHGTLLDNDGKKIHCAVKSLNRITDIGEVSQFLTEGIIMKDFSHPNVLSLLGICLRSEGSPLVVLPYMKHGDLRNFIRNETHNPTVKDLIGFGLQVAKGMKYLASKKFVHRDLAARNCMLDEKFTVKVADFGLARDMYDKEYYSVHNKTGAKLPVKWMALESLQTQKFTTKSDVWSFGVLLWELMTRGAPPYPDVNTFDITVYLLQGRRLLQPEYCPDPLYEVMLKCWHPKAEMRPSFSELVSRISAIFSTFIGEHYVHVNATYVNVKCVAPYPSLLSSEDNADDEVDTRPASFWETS
# Sequence of Ephrin type-B receptor 4 (P54760 whole entry): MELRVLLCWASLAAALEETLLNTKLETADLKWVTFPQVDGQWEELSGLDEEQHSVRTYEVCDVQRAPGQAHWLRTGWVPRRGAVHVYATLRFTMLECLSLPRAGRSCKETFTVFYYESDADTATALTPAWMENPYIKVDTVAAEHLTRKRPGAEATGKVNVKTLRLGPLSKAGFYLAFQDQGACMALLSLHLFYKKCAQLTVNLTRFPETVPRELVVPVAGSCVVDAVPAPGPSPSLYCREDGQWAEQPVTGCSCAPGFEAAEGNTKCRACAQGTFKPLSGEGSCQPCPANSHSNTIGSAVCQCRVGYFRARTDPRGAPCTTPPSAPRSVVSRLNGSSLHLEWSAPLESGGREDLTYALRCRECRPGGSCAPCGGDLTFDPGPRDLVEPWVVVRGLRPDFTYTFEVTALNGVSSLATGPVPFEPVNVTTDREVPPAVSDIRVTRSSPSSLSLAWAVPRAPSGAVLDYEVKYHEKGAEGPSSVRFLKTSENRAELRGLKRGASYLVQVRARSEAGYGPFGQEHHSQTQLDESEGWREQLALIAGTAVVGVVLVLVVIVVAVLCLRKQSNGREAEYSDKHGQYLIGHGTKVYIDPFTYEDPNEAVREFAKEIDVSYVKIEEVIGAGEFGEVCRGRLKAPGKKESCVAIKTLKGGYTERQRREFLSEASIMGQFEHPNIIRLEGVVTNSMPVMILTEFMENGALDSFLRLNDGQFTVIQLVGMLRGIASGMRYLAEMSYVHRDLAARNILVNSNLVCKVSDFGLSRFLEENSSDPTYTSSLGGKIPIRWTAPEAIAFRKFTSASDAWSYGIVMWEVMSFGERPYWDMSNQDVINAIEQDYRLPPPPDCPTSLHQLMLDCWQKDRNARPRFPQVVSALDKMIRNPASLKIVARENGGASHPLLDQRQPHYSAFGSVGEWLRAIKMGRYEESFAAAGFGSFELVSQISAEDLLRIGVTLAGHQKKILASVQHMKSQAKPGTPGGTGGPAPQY
# Sequence of Serine/threonine-protein kinase pim-2 (Q9P1W9 whole entry): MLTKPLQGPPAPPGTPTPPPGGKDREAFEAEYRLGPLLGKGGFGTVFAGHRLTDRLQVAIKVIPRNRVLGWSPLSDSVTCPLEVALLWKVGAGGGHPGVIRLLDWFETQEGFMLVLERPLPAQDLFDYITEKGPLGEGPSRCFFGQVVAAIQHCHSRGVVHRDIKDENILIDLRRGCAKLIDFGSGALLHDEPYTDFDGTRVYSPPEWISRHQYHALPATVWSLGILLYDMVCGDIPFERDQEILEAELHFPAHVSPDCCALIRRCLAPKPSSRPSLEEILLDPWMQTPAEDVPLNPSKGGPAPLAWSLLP
# Sequence of Protein kinase C theta type (Q04759 whole entry): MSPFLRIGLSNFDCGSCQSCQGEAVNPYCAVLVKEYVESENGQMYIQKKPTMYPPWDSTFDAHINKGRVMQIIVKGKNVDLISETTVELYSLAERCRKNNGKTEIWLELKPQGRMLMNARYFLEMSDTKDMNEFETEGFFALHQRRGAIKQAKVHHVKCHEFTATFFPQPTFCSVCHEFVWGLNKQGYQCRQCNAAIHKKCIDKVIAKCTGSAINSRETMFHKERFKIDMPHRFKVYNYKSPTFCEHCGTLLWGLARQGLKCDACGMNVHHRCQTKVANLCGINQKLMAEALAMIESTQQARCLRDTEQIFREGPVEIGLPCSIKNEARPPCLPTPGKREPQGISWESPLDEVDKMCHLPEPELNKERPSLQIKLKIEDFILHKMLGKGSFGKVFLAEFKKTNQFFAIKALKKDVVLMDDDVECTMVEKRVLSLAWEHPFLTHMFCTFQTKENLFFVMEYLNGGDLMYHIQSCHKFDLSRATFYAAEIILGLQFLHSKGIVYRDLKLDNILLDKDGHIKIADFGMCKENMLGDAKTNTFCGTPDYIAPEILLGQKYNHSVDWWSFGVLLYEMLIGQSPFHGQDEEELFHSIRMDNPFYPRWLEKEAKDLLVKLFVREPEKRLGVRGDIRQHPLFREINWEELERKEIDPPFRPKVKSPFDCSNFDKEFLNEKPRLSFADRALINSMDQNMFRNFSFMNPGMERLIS
# Sequence of Proto-oncogene tyrosine-protein kinase Src (P12931 2-536 limits assumed): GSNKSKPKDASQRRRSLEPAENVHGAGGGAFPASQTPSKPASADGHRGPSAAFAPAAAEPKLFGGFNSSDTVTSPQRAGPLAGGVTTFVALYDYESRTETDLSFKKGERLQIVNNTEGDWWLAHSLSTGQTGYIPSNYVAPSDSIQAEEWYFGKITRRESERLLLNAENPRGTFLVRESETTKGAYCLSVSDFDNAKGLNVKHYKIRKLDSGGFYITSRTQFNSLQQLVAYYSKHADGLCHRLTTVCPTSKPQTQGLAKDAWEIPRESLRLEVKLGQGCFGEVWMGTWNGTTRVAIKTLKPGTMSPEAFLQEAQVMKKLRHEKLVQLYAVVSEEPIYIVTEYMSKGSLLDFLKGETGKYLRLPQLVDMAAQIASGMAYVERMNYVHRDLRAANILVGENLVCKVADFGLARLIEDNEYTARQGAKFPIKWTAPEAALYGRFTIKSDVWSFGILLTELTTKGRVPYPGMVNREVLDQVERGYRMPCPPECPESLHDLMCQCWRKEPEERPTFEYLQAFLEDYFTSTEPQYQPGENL
# Sequence of MAP kinase-interacting serine/threonine-protein kinase 2 (Q9HBH9 whole entry): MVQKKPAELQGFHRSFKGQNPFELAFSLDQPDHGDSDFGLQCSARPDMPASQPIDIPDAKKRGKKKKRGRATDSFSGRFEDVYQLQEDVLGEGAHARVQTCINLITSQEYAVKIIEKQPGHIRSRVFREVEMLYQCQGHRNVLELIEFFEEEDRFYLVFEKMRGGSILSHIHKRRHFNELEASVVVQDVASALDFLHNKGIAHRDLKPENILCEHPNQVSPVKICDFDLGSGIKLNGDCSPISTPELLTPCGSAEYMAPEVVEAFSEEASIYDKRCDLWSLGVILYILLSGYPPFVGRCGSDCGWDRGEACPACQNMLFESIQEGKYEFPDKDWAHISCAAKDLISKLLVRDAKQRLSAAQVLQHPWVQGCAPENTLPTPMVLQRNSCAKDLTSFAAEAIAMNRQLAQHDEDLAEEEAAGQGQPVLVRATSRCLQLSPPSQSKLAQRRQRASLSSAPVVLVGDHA
# Sequence of Tyrosine-protein kinase HCK (P08631 whole entry): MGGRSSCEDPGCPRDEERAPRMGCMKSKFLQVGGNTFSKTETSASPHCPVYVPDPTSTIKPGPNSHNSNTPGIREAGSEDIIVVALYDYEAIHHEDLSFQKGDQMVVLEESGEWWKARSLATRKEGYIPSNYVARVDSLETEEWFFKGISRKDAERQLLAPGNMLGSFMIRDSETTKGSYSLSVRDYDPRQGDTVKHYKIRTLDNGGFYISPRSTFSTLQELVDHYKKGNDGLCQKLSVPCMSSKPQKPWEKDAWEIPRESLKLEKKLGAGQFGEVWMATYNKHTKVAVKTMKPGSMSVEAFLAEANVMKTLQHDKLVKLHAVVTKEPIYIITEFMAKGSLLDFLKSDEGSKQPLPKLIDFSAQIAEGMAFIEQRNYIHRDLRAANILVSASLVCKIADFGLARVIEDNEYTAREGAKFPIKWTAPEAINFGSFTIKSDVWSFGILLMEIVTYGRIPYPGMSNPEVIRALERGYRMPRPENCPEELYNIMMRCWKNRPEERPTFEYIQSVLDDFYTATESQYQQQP
structure (smiles),measurement,setting,value
CCN1CCN(c2ccc(Nc3cc(N(C)C(=O)Nc4c(Cl)c(OC)cc(OC)c4Cl)ncn3)cc2)CC1.O=P(O)(O)O [INFIGRATINIB PHOSPHATE],IC50,Cytochrome P450 2D6,> 10 µM
same,Cmax,Tumour,1.68 nmol/g
same,Tmax,[1],8 h
same,clearance,[2],55 mL/min/kg
same,AUC/dose,Rattus norvegicus [3],0.49 µM·h
same,IC50,RT-4,30 nM
same,IC50,VM-CUB-1,> 3000 nM
same,IC50,[4],> 10 µM
same,IC50,[5],> 10 µM
same,IC50,[6],> 10 µM
same,IC50,Ephrin type-A receptor 4,> 10 µM
same,IC50,Ephrin type-B receptor 4,> 10 µM
same,IC50,Focal adhesion kinase 1,> 10 µM
same,IC50,[7],> 10 µM
same,IC50,[8],> 10 µM
same,IC50,[9],> 10 µM
same,IC50,[10],> 10 µM
same,IC50,[11],> 10 µM
same,Activity,RT-112 [12],Active
same,inhibition,Rattus norvegicus [13],Active
same,inhibition,RT-112 [14],Active
same,inhibition,Mus musculus [15],Dose-dependent effect
same,inhibition,Mus musculus [16],inactive
